Rows were chosen to be rich in hits. Some 2.3% of all compounds tested hit in one or more screens of this group.
CHT inh: inhibitors of human choline transporter CHT; B-score at 10 µM; CHT-expressing cells, membrane potential dye, choline response; hits give low values; hit rate 0.86% among 310,000; High affinity choline transporter 1 (Homo sapiens), Q9GZV3;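 active = B-score over 3 SD under the library average, and starting fluorescence ratio not unusually high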;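 note: choline stimulus applied at its EC90 after an EC20 pre-addition; B-score computed on integrated fluorescence ratio after choline addition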
Target sequence (Q9GZV3 whole entry, looked up): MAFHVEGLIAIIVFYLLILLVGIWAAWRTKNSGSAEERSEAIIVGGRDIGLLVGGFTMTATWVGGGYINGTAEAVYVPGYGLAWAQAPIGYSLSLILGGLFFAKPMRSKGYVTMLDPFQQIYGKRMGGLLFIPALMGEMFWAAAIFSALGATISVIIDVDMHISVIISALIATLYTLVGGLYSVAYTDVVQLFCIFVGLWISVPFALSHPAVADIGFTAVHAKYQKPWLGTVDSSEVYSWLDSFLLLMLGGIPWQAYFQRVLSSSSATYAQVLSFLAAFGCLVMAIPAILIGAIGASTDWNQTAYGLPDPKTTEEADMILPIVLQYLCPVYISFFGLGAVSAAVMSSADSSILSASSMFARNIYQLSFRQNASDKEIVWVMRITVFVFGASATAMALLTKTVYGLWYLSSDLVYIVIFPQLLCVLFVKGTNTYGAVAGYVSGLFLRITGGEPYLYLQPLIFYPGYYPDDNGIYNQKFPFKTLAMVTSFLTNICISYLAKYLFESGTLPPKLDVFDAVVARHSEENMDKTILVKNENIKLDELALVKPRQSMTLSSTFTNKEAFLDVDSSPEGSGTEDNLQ
T cell HTS: modulators of CD8 T cell-vesicle binding, primary screen, mouse 2C CD8+ T cells, flow cytometry | 2C CD8+ T cell-vesicle binding; hits give low values | response (vesicle binding), % at 7 µM | hit rate 0.068% among 330,000 | AID 2052, 2009;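 active = response, share of CD8 T cells binding vesicles, and their 90th percentile fluorescence all below set limits, cut at about 80% in these data, passing the limit was not always enough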;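 note: values below 100% mean blocked vesicle binding to the CD8+ T cells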
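Assay system: 2C TCR transgenic mouse naive CD8+ T cells, MACS-purified | Read-out: CD8+ gate FL2 mean fluorescence as % of same-row positive control | Signal: High-throughput flow cytometry with anti-B7-1 and anti-CD8 staining | Timing: Binding step 1.5 h, 37 °C, antibody labelling 20 min, ice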
GPR7 antagonist: GPR7 receptor antagonists, primary screen, cell-based, fluorescence, single concentration | Neuropeptides B/W receptor type 1 (Homo sapiens), P48145 | GPR7-expressing cells, fluorescence antagonist assay | inhibition, % at 4.4 µM | hit rate 1.1% among 290,000 | AID 1861, 2009; in the data active = inhibition above about 16%, passing the limit was not always enough;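 note: cells stimulated with the agonist NPW; 0% = agonist with vehicle and 100% = vehicle without agonist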
CHT allo act: CHT positive allosteric modulators, primary screen, cell-based, membrane potential dye, choline EC20; hit rate 0.49% among 310,000; CHT-expressing cells; hits give high values; LV-AA mutant CHT in HEK293 cells; B-score at 10 µM; High affinity choline transporter 1 (Homo sapiens), Q9GZV3; AID 488977, 2010;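 active = initial fluorescence not abnormally high and integrated response B-score, plate-corrected, over 3 SD above library mean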
Pemphigus Ab inh: inhibitors of pemphigus antibody binding to DSG3, primary screen, biochemical, bead-based, flow cytometry, scFv-GFP; Desmoglein-3 (Homo sapiens), P32926; DSG3-coupled beads, scFv-anti-DSG3-GFP binding; hits give low values; AID 588358, 2011; binding (percent of control), % at 10 µM; hit rate 0.48% among 310,000;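 active = binding more than 3 SD below its plate's average and above zero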;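 note: hits lower antibody fragment binding to DSG3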
p-CIP stab down: p/CIP-EGFP fusion destabilizers, primary screen, fluorescence, F442A cells. Q05BA5. 16 h. decrease of EGFP signal, % at 10 µM. hit rate 0.01% among 290,000. AID 1984, 2009;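 active = EGFP signal decrease of at least 30% at 10 µM or well 3 SD below plate mean, unless failing retest; inactive = the rest, including hits failing retest or dose response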
* = called active by the depositor; i = inactive; . = not tested or not shown.

SMILES	CHT inh	T cell HTS	GPR7 antagonist	CHT allo act	Pemphigus Ab inh	p-CIP stab down
CC(=O)Nc1ccc(NC(=O)C(C)OC(=O)[C@@H]2CCCN2C(=O)c2cccs2)cc1 (some centres undefined)	.	65*	.	.	89	.
CCN1CCN(c2ccc(S(=O)(=O)N3CCCCC3)cc2NC(=O)c2cccc(C)c2[N+](=O)[O-])CC1	i	49*	.	i	99	.
O=C(Nc1cccc(Cl)c1)c1ccc(S(=O)(=O)NCC2CCCO2)cc1 (centres undefined)	i	i	-6	i	94	-6
O=C(CCC(=O)N1CCOc2ccccc21)NCCCN1CCN(Cc2ccccc2)CC1	i	370	21*	i	103	-4
CCCNc1nc2c(c(=O)[nH]c(=O)n2C)n1CCOc1ccccc1	i	158	-15	i	103	2
O=C(N/N=C/c1ccc(O)c(Br)c1)c1cc2c(ccc3ccccc32)o1	i	267	-5	i	78*	-6
CC(NC(=O)C1CCCN1C(=O)c1cccs1)c1ccc(Cl)cc1Cl (centres undefined)	.	.	.	.	96	.
O=C1c2ccccc2-c2onc3ccc(NCc4ccco4)c1c23	i	157	-8	i	58*	-50
Cc1nn(-c2ccccc2)c(C)c1C(=O)OCC(=O)Nc1ccccc1Cl	.	.	.	.	98	.
COc1cc(CNC(C)(C)CO)cc(Br)c1OCc1ccc(Cl)cc1	i	282	37*	i	96	-8
CCCCn1c(N)c(N(CC)C(=O)CSCc2ccc(C)cc2)c(=O)[nH]c1=O	i	290	-10	i	109	-1
O=C(c1ccccc1F)N1CCc2ccccc21	i	0.0*	-9	i	.	5
O=C(N/N=C1/C(=O)c2cccc3cccc1c23)c1ccc(Cl)cc1	i	310	-14	i	61*	-5
COc1ccccc1CNS(=O)(=O)c1ccc(-c2cc(C)no2)cc1	i	531	8	6.4*	104	-18
CC1CCCCC12NC(=O)N(CC(=O)Nc1cccnc1)C2=O (centres undefined)	.	.	.	.	111	.
O=S(=O)(O)c1ccc(O)c2cc(Nc3ccccc3)ccc12	.	.	.	.	38*	.
Cc1ccc(C)c(-n2sc3ccc(F)cc3c2=O)c1	.	338	.	.	55*	.
Cc1cc2cc(CNC(=O)Nc3ccccc3)ccc2[nH]1	i	479	-11	i	76*	6
Cc1ccc(-n2nnnc2SCC(=O)c2c(N)n(CC(C)C)c(=O)n(C)c2=O)cc1	i	401	-15	i	84*	-11
CCCn1c(SC(C)C(=O)NC2CCCC(C)C2C)n[nH]c1=O (centres undefined)	.	.	.	.	79*	.
COCC#Cc1ccc2c(c1)O[C@@H](CN(C)S(=O)(=O)c1cccc(F)c1)[C@@H](C)CN([C@H](C)CO)S2(=O)=O	.	.	.	.	103	.
O=C(C[C@H]1C/C=C\C[C@@H](Cc2ccc(F)cc2)C(=O)OC[C@H]2CCCN2C1=O)NCCO	.	557	.	.	104	.
Cc1ccc2c(c1)N(CC(=O)O)C(=O)CO2	i	161	6	i	100	-6
CC(C)(C)Cc1c(-c2ccc(Br)cc2)nc2ccc(Br)cn12	.	.	.	.	102	.
CC1(C)CSC(=NCCc2ccccc2)N1C(=O)c1ccc(C#N)cc1	i	115	20*	i	130	20
SMILES	CHT inh	T cell HTS	GPR7 antagonist	CHT allo act	Pemphigus Ab inh	p-CIP stab down
Cc1cc(C(=O)CSc2nc3ccccc3[nH]2)c(C)n1CC1CCCO1 (centres undefined)	i	397	27*	i	99	-27
COc1cccc(CN2CCN(S(=O)(=O)c3ccc(Cl)s3)CC2)c1	i	0.0*	10	i	.	-6
C/C(=N\NC(=S)NC1CCCCC1)c1ccccc1	i	i	8	i	83*	-12
CCOC(=O)CSc1nc(N)c(C#N)c(CC(C)C)c1C#N	i	313	-8	i	103	1
CCN(CC)S(=O)(=O)c1ccc(N/N=C/c2ccc(OC)c(OC)c2OC)nc1	i	974	-8	i	99	-29
CCn1c(SCC(=O)NCC2CCCO2)nnc1-c1c[nH]c2ccccc12 (centres undefined)	i	0.0*	-1	i	104	-14
CC(=O)/C(=N/Nc1cccc(Cl)c1)Sc1nnc(C(O)c2ccccc2)n1-c1ccccc1 (centres undefined)	i	180	27*	i	98	7
COc1ccc(OC)c(C(=O)CN2CCN(S(=O)(=O)c3ccc(Br)cc3)CC2)c1	-6.5*	451	-2	i	.	0
COc1ccc(C)cc1S(=O)(=O)N1CCCC(N2CCN(c3ccccc3)CC2)C1 (centres undefined)	.	.	.	.	109	.
Cc1ccc(NC(=O)CSc2nnnn2C)cc1S(=O)(=O)N(C)C	i	772	-4	i	78	-3
CSc1ccccc1NC(=O)CN(C)Cc1ccc(Br)cc1	i	345	-6	i	130	-3
CC1CCN(C(=O)COC(=O)CCCN2C(=O)c3cccc4cccc(c34)C2=O)CC1	i	0.0*	-18	i	.	-12
O=S(=O)(O)c1cc(O)c2ccc(Nc3ccccc3)cc2c1	.	.	.	.	44*	.
C[C@]12CC[C@H](O)CC1=CCC1C2CC[C@@]2(C)C1CC[C@@H]2NCc1ccccc1 (some centres undefined)	.	.	.	.	107	.
CC(C)c1ccc(N(CC(=O)NCc2ccco2)C(=O)CCC(=O)Nc2nccs2)cc1	i	167	6	i	-39*	-4
COc1ccc(-c2cn3c(C)c(C(=O)NC(C)C)sc3n2)cc1	i	549	-7	i	47*	-8
CSc1ccccc1NC(=O)CN(C)C(=O)CNC(=O)c1ccc(Oc2ccccc2)cc1	.	.	.	.	101	.
Cc1cc(NC(=O)COC(=O)c2cc([N+](=O)[O-])ccc2N2CCOCC2)ccc1Br	i	363	.	i	96	.
O=C(c1c[nH]c2ccccc12)N1CCN(Cc2ccccc2)CC1	i	409	18*	i	116	-1
